Compound activity as filed in PubChem.
NR2E3 ag-1: agonists of human nuclear receptor NR2E3 | Q9Y5X4 | GST-NR2E3/biotin-RetCOR TR-FRET, 1536-well | inhibition of corepressor binding, % at 4.78 µM | 320,000 tested, 0.12% active | AID 2300;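 active = percent inhibition above the cutoff of mean plus 3 SD of all tested compounds, set per screening campaign, cut at about 20% in these data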;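 note: 0% = DMSO wells and 100% = biotin wells as full block of FRET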
Target sequence (Q9Y5X4 whole entry, looked up): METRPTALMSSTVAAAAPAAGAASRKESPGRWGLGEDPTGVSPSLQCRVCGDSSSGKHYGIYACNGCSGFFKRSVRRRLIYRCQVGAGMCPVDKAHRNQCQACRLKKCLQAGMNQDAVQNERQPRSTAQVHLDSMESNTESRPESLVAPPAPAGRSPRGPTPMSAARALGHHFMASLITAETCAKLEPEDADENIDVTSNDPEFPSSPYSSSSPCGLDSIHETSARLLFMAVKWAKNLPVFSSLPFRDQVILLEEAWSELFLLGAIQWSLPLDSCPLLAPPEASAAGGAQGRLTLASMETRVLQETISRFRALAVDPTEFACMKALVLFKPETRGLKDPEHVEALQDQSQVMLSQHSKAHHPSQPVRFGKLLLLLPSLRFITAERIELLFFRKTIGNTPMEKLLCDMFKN
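Material: NR2E3–RetCOR corepressor complex | Quantity: 1.35 nM GST-tagged NR2E3 final | Schedule: 5 h at 4 °C | Replication: Singlicate compound wells | Reagent: RetCOR corepressor, biotinylated, 7 nM | Controls: Biotin wells as high control, 0.6% DMSO wells as low control | Signal: TR-FRET, Eu(K)-anti-GST donor, streptavidin-D2 acceptor, ex 340, em 617/671 nm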
NR1D1 modulator: modulators of human Rev-erb alpha DNA binding | AID 1259318 | Rev-erbα–FITC-DNA binding, fluorescence polarization, 90 min | 370,000 tested, 0.79% active | activity, % at 10 µM;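 active = activity above about 14%, limit read from the data; passing the limit was not always enough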;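 note: 0% = DMSO wells with 35 nM protein and 100% = DMSO wells with 750 nM protein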
MC4R ag barr: agonists of human melanocortin 4 receptor (MC4R) beta-arrestin. P32245. U2OS MC4R beta-arrestin complementation, luminescence; percent of melanotan II response, DMSO zero. activation, % at 8.9 µM. 360,000 tested, 0.98% active. AID 540308;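 active = activation above a per-plate cutoff, the mean activation of sample wells on that plate plus 3 SD, cut at about 8% in these data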
NR2E3 ag-2: activates human NR2E3 receptor | Q9Y5X4 | CHO-S Gal4-NCOR/VP16-NR2E3 two-hybrid, luciferase | inhibition of corepressor binding, % at 3.98 µM | 360,000 tested, 0.35% active | AID 602229;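 active = inhibition above the mean of all tested compounds plus 3 SD, cut at about 70% in these data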;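 note: 0% = DMSO with NR2E3 transfected cells and 100% = cells lacking NR2E3 construct; higher means lower luciferase signal from less NR2E3 corepressor binding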
MC4R antag cAMP: antagonists of human melanocortin 4 receptor (MC4R); P32245; MC4R-expressing cells, MTII-stimulated cAMP, LANCE TR-FRET; inhibition, % at 6.5 µM; 360,000 tested, 0.48% active; AID 540295;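 active = inhibition above its plate's cutoff, the mean of tested wells on that plate plus 3 SD, cut at about 29% in these data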;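 note: 0% = Melanotan II alone and 100% = Melanotan II plus saturating MCL0020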
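system = U2OS cells with stable human MC4R expression | also added = Melanotan II challenge after compound preincubation | dosing = one concentration, 6.5 µM nominal | incubation = compound 30 min, challenge 1 h, detection 1 h | measured by = TR-FRET with Eu-cAMP and labeled anti-cAMP, 671 nm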
PG9 Ab binder: small molecules binding HIV-1 gp120 antibody PG9; TR-FRET gp120-PG9 antibody binding; inhibition, % at 6.7 µM; 360,000 tested, 0.43% active; AID 624416; in the data active = inhibition above about 8.5%
MC4R barr ag: human MC4R beta-arrestin agonism confirmation; shares compounds with MC4R ag barr; U2OS MC4R beta-arrestin recruitment, luminescence; scaled DMSO 0%, Melanotan II 100%; activation, % at 8.9 µM; 2,400 tested, 31% active; AID 602192;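 active = mean activation across replicates above the hit cutoff set in the earlier primary screen, cut at about 8% in these data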
MOR-DOR barr ag: activates mu-delta opioid heterodimer, MC4R agonist counter-screen; U2OS PathHunter beta-arrestin, beta-gal luminescence; percent of deltorphin B response, DMSO zero; activation, % at 9.2 µM; shares compounds with MC4R ag barr; 2,400 tested, 5.8% active;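 active = mean activation across replicates exceeds the hit threshold derived in the earlier primary screen, cut at about 18% in these data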;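 note: 100% = deltorphin B at 0.9 µM final and 0% = DMSO alone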
* hit, by the source's call; . = no result shown. Shown are actives, neighbours in structure and some others; about 2.7% of the full set was active somewhere.

SMILES | NR2E3 ag-1 | NR1D1 modulator | MC4R ag barr | NR2E3 ag-2 | MC4R antag cAMP | PG9 Ab binder | MC4R barr ag | MOR-DOR barr ag
Cc1cc2cc3c(cc2nc1SCC(=O)N1c2ccccc2CC1C)OCO3 (centres undefined) | 0.3 | 6.9 | -0.6 | -23.7 | -6.3 | -4.6 | . | .
O=C(NCCC1=CCCCC1)c1cc(S(=O)(=O)N2CCOCC2)c(Cl)cc1Cl | -2.5 | -1.8 | 10.1* | -19.3 | 5.2 | 0.6 | 0.1 | 4.7
FC(F)(F)c1cccc(Cn2c3[n+](c4ccc(C(F)(F)F)cc42)CCCCC3)c1 | -0.9 | 2.0 | 0.4 | -10.5 | 14.0 | 1.7 | . | .
Cc1occc1C(=O)Nc1nnc(-c2cccs2)s1 | 0.2 | -1.7 | 12.9* | -140.3 | 8.7 | 3.9 | 3.5 | 10.4
O=c1[nH]c(CSc2nc(-c3ccccc3)cs2)nc2ccccc12 | -1.1 | 1.2 | 5.3 | 30.3 | -19.8 | 1.7 | . | .
O=C(O)CCC(=O)N1CCN(S(=O)(=O)c2ccc3ccccc3c2)CC1 | 1.5 | -1.1 | -1.1 | -14.1 | 15.9 | 0.8 | . | .
C/C(=C\c1ccco1)C1C(C#N)=C(N)Oc2n[nH]c(-c3ccc(C)cc3)c21 (centres undefined) | 2.3 | -1.2 | 15.6* | -5.5 | 9.7 | 0.9 | 23.4* | 10.9
O=S(=O)(NCC1CCCO1)c1ccc(S(=O)(=O)N(Cc2ccc(F)cc2)C2CCCCC2)cc1 (centres undefined) | 3.0 | 3.3 | 10.0* | 18.4 | 18.1 | 0.8 | 2.1 | 5.5
CN(Cc1ccc(Cl)cc1Cl)C(=O)c1cccc(S(=O)(=O)N2CCN(c3ccccc3)CC2)c1 | 3.8 | -1.1 | -2.5 | 23.3 | 3.8 | 0.5 | . | .
COC(=O)CSc1nnc(-c2ccc(NS(=O)(=O)c3c(C(C)C)cc(C(C)C)cc3C(C)C)cc2)o1 | . | -1.4 | . | . | . | . | . | .
COc1ccc(C(=O)O/N=C(\N)c2ccc(OC)c(OC)c2)cc1 | 0.1 | -4.0 | 0.1 | -68.7 | 6.6 | -2.3 | . | .
O=C(c1ccc(Cl)cc1)N1CCc2c([nH]c3ccccc23)C1C(F)(F)F (centres undefined) | 2.5 | -0.1 | 9.8* | 31.0 | 17.5 | -0.8 | 1.3 | 8.1
O=C(NC(=S)Nc1ccccc1Br)c1ccc2c(c1)OCO2 | 2.0 | 5.3 | 11.1* | -137.8 | 2.1 | 0.7 | -2.4 | 2.1
COc1ccc(NC(=O)Nc2cccc(Cl)c2Cl)c(OC)n1 | -1.3 | 5.4 | 23.3* | -26.1 | 4.2 | -2.9 | 5.4 | 6.1
O=C1N/C(=N\N=C\c2cccs2)SC1Cc1ccc(Cl)cc1 (centres undefined) | 2.7 | 0.8 | 15.4* | 11.6 | -4.1 | -0.1 | 3.7 | 4.8
Cc1cccc(CCNc2nc3ccc(C)cc3n3cnnc23)c1 | 0.7 | 13.0 | -1.2 | -7.0 | -2.6 | -1.6 | . | .
Cc1ccc(C)c(OCCC(=O)OCC(=O)NC2CC2)c1 | -0.3 | -0.3 | -2.8 | -9.2 | 6.5 | 3.2 | . | .
C=CCn1c(SCC(=O)Nc2sccc2C(N)=O)nc2sc(C)c(C)c2c1=O | 6.6 | -2.4 | 2.2 | -2.1 | -18.1 | -0.1 | . | .
Nc1c(-c2ccccn2)cnn1-c1nc(-c2ccc(F)cc2)cs1 | -3.2 | 1.6 | 9.7* | -28.3 | -0.6 | -1.3 | 4.3 | 2.4
CC(OC(=O)[C@@H](NC(=O)OCc1ccccc1)C(C)C)C(=O)Nc1ccc(N2CCOCC2)cc1 (some centres undefined) | . | 5.2 | 1.0 | -17.3 | 8.2 | 0.3 | . | .
Cc1ccc(CNC(=S)Nc2ccc(C)c([N+](=O)[O-])c2)cc1 | 1.7 | -6.4 | 13.0* | 17.1 | 1.6 | -4.4 | -0.3 | 7.4
C/C(=N\Nc1ccccn1)c1ccc2c(c1)OCO2 | -1.5 | -4.9 | -2.5 | -64.3 | 0.7 | -1.6 | . | .
O=C(COc1ccc(C(=S)N2CCOCC2)cc1Cl)Nc1ccccc1Cl | 2.6 | 7.5 | 21.5* | 4.4 | 11.7 | -1.2 | -1.3 | 4.5
Cc1ccccc1-c1ccc2c(c1)O[C@@H](CN(C)C(=O)Nc1ccc(C(F)(F)F)cc1)[C@H](C)CN([C@@H](C)CO)S2(=O)=O | . | -3.4 | -1.3 | -17.9 | 3.5 | -0.9 | . | .
